A selection: hits, their analogues and other compounds. The true share with any hit is near 2.1%.
beta cell repl – inducers of beta-cell replication in MIN6 cells | MIN6 cells proliferation, ATPlite luminescence, 48 h; cells starved in 0.2% serum; 100% = growth in 10% serum | proliferation, % at 10 µM | 330,000 tested, 0.29% active;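 active means compounds whose signal lies at least 3.5 SD above the mean of all wells on their plate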;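 further: 0% = DMSO-treated cells in low-serum medium and 100% = 10% serum control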
Cardio protect – protects H9c2 cardiomyocytes from peroxide injury; H2O2 injury protection, ATPLite, 2 h; protection from H2O2 cell death, % at 20 µM; 360,000 tested, 0.63% active;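 active means compounds giving at least 50% protection of heart cells from peroxide-induced death in the single-dose screen, raw or plate-pattern-corrected value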;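 further: 0% = DMSO wells with peroxide and 100% = DMSO wells without peroxide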
CRFR2-BP ag – agonists of human CRF-binding protein/CRF-R2 receptor complex; AID 588473; activation, % at 13.2 µM; 350,000 tested, 0.46% active; HEK293 CRF-R2/CRF-BP, calcium dye fluorescence (FLIPR); percent of saturating CRF peptide response;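 active means activation of at least 50%, plus an integration ratio under a set limit after plate pattern correction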;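 further: plate controls were neutral control wells without compound for no effect and CRF at EC100 for full effect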
CRFR2-BP antag – blocks CRF-induced signaling of the CRF-BP/CRF-R2 complex; HEK293 CRF-R2/CRF-BP, CRF-induced calcium fluorescence; inhibition, % at 11.8 µM; 350,000 tested, 0.59% active;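 active means inhibition of the ligand-induced calcium signal above about 50% at the single tested concentration, limit read from the data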
UCH37 inh – inhibitors of human deubiquitinating enzyme UCH37. inhibition, % (test concentration not listed). purified proteasome/UCH37, Ub-AMC cleavage fluorescence. 330,000 tested, 0.33% active. Q9Y5K5. AID 588478;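 active means mean inhibition over replicate wells above about 20%, limit read from the data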;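 further: 0% = compound-free wells with enzyme and 100% = wells lacking proteasome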
Target sequence (Q9Y5K5 whole entry, looked up): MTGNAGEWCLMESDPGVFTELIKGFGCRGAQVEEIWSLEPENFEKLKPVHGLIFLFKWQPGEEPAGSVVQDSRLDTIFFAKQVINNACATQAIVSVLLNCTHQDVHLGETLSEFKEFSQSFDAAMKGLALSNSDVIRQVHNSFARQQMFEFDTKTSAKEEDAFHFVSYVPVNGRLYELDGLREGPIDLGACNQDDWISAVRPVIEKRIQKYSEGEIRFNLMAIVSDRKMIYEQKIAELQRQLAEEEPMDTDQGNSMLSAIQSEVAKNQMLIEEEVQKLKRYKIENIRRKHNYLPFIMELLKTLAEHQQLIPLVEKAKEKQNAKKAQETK
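Reagent: Ub-AMC substrate; assay system: Proteasome-associated human UCH37 deubiquitinase; controls: no-proteasome and no-compound wells; read-out: % inhibition of Ub-AMC cleavage fluorescence; timing: 30 min preincubation with enzyme, 25 min cleavage at room temperature; signal: AMC fluorescence from Ub-AMC cleavage, excitation 355 nm, emission 460 nm; buffer or medium: Tris-HCl pH 7.4 plus ovalbumin, ATP-MgCl2, DTT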
hiPSC survival – hiPSC single-cell survival enhancement; ATPlite luminescence; 100% = ROCK inhibitor wells, 0% = DMSO; survival enhancement, % at 20 µM; 360,000 tested, 0.044% active; AID 602274; in the data active means survival enhancement above about 18%;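 further: cells exposed to compounds for 16 hours before the ATP read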
Active calls of the source: *; . = no result shown.

SMILES	beta cell repl	Cardio protect	CRFR2-BP ag	CRFR2-BP antag	UCH37 inh	hiPSC survival
COc1cc(NC(=O)c2ccco2)c(C(=O)OCC(=O)c2c[nH]c3ccccc23)cc1OC	-6	66*	1	14	0	-2
Cc1cccc(NC(=O)CSc2nc3[nH]ncc3c(=O)[nH]2)c1C	-3	3	3	51*	.	0
CC(=O)c1ccc(-c2cnc3c(NC=O)cc(-c4ccc(C(=O)NC5CC5)cc4)cn23)cc1	.	95*	.	.	.	-5
CC(C)n1c(O)c(N=NC(=O)C2COc3ccccc3O2)c2ccccc21 (stereo not drawn)	-1	27	-6	68*	4	-1
N#CC[C@H](Cc1ccccc1)N1CC[C@@H](NC(=O)OCc2ccccc2)CCC1=O	-1	1	0	1	23*	-2
CCCCN1CC(COCc2ccccc2)Oc2cccc(OCCN3C(=O)[C@@H]4[C@H](C3=O)C3C=C[C@H]4C3)c2S1(=O)=O (stereo partly drawn)	.	71*	172*	-178	.	0
Cc1onc(-c2ccccc2Cl)c1C(=O)N/N=C(\N)COc1ccc(Cl)cc1	-3	60*	-2	-6	.	-1
Cc1cc(N2CCN(S(=O)(=O)c3ccc(Cl)c(Cl)c3)CC2)c2ccccc2n1	-6	2	1	-2	2	0
CC1=NNC(=O)C1CCC(=O)NN=Cc1ccc(Cl)cc1Cl (stereo not drawn)	.	.	.	.	5	.
O=C(Nc1ccc(CN2CCOCC2)cc1)c1ccc(-c2cccc([N+](=O)[O-])c2)o1	-2	62*	-1	6	10	0
COC(=O)CN1C(c2ccc(Cl)cc2)=Nc2ccc(Cl)cc2C1c1ccccc1 (stereo not drawn)	-6	0	-2	65*	2	0
CCCCC(C)=NNC(=O)NC1CCCCC1	.	.	.	.	1	.
COc1cc(/C=N/NC(=O)c2ccncc2)ccc1OCC(=O)Nc1ccccc1	0	25	-1	-3	.	0
O=C(CSc1nc2ccccc2c(=O)[nH]1)Nc1ccccc1O	0	23	-2	-8	3	0
CCc1ccc(NC(=O)C(C)OC(=O)/C=C/c2ccc(O)c(OC)c2)cc1 (stereo not drawn)	-3	-4	92*	-66	-6	-2
CC(C)(C)NC(=O)C(=O)NN=Cc1ccc(Br)cc1	.	.	.	.	-4	.
Cc1ccc(NC(=O)COC(=O)CN2C(=O)NC3(CCCC3)C2=O)cc1S(=O)(=O)N(C)C	-1	2	2	61*	3	1
CCN(CC)c1ccc(/C=c2\sc3nc4ccccc4n3c2=O)c(O)c1	-5	-9	165*	-153	.	-1
C/C(C=Nn1c(-c2ccncc2)n[nH]c1=S)=C/c1ccccc1	.	.	.	.	7	.
CCOC(=O)c1nnn(-c2nc(N3CCCC3)nc(N3CCCC3)n2)c1-c1ccccc1	0	7	-3	3	1	-1
O=C(O)c1cc(C(=O)C2CC2)c[nH]1	-4	2	4	-16	3	23*
Cn1nc([N+](=O)[O-])nc1Oc1ccccc1	-1	0	0	23	0	1
CC(C)(C)NC(=O)c1ccc2nsnc2c1	0.0*	6	1	1	4	3
Cc1ccc(NC(=O)CN2C(=S)NC(C)(C)CC2C)cc1Cl (stereo not drawn)	-1	-2	-1	-9	4	-1
O=C(c1ccc(F)cc1)c1cnc(Nc2ccccc2)s1	-4	-15	7	-16	-9	-1
SMILES	beta cell repl	Cardio protect	CRFR2-BP ag	CRFR2-BP antag	UCH37 inh	hiPSC survival
C=CCn1c(SCC(=O)c2ccc(O)c(O)c2)nnc1-c1ccc(OC)cc1	-3	40	-1	-3	1	2
OC(=Cc1ccc2ccccc2n1)c1ccncc1	.	.	.	.	5	.
CCCN1CCc2c(sc(NC(=O)c3ccc(S(=O)(=O)N(C)c4ccccc4)cc3)c2C(N)=O)C1	-4	2	99*	-63	-4	0
CC[C@@]1(O)C(=O)OCc2c1cc1n(c2=O)Cc2cc3c(N)cccc3nc2-1	-7	2	0	11	-1	-4
CC(=O)Nc1ccc(Cl)c(C(N)=O)c1	5	0	0	-13	0	-1
O=C(O)c1ccc(/C=N/Nc2cccc(C(F)(F)F)c2)cc1	-1	-5	0	76*	.	0
COc1cc(-c2noc(C)c2C(=O)NCc2ccc3c(c2)OCO3)cc(OC)c1OC	-1	7	-1	7	5	2
